As a reminder, the IC50 is the concentration needed to halve the response being measured. Read a high IC50 as weaker potency in that assay. For orientation: MIC means the least concentration at which growth counts as inhibited. Higher therefore signals weaker potency.

One test has as its system Candida albicans. Kind of test: Antimicrobial activity against Candida albicans. The class given is functional, organism-based. The method in brief: (§1)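 Antimicrobial assay run per an earlier method. Both IC50 and MIC were reported in µg/mL. Amphotericin B was the positive control for C. albicans and C. neoformans.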
For another test, the system named is Cryptococcus neoformans. Kind of test: Antimicrobial activity against Cryptococcus neoformans. In kind it is functional, organism-based. The essentials:
as §1

A short description of test [1]: Inhibition of Candida albicans secreted aspartic protease. The essentials: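 SAP inhibition assay run per an earlier method, with IC50 reported in µg/mL. Pepstatin A was the positive control.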
In test [2] the test system is Staphylococcus aureus. Kind of test: Antimicrobial activity against Staphylococcus aureus. The class given is functional, organism-based. The essentials:
as §1

The subject of test [3] is Staphylococcus aureus. Kind of test: Antimicrobial activity against methicillin-resistant Staphylococcus aureus. In kind it is functional, organism-based.

Converted amounts (≈) assume the structure as drawn.

In the test on Candida albicans, `C[C@@H]1[C@H](O)[C@@H](C)/C=C/C=C/C=C/C=C/C=C/C=C/C=C/[C@H](O[C@@H]2O[C@H](C)[C@@H](O)[C@H](N)[C@@H]2O)C[C@@H]2O[C@](O)(C[C@@H](O)C[C@@H](O)[C@H](O)CC[C@@H](O)C[C@@H](O)CC(=O)O[C@H]1C)C[C@H](O)[C@H]2C(=O)O` [AMPHOTERICIN B] came in with a half-inhibitory concentration (IC50) of 0.06 µg/mL (≈ 0.0649 µM). In the test on Cryptococcus neoformans, this molecule came in with an IC50 of 0.3 µg/mL (≈ 0.325 µM) and an MIC of 0.63 µg/mL (≈ 0.682 µM).
With `COc1ccc2c(c1)C(=O)c1nccc3cc4c(c-2c13)OCO4` [ATHEROSPERMIDINE], the IC50 in test [1] was 45 µg/mL (≈ 147 µM).
Regarding `O=C(O)c1cn(C2CC2)c2cc(N3CCNCC3)c(F)cc2c1=O` [CIPROFLOXACIN], in the test with Staphylococcus aureus [2], the IC50 was 0.07 µg/mL (≈ 0.211 µM) and the minimum inhibitory concentration (MIC) was determined as 0.39 µg/mL (≈ 1.18 µM). This molecule displayed a minimal inhibitory concentration (MIC) with Staphylococcus aureus [3] of 3.13 µg/mL (≈ 9.45 µM).
As for `O=C1c2ccccc2-c2c3c(cc4ccnc1c24)OCO3` [LIRIODENINE], the IC50 in the test with Staphylococcus aureus [2] amounted to 2 µg/mL (≈ 7.27 µM); in the test with Staphylococcus aureus [3], 2 µg/mL (≈ 7.27 µM); in the test with Candida albicans, 3.5 µg/mL (≈ 12.7 µM); in the test on Cryptococcus neoformans, 2 µg/mL (≈ 7.27 µM). Also, the minimum inhibitory concentration (MIC) was found to be 3.13 µg/mL (≈ 11.4 µM) in the test on Staphylococcus aureus [2], 3.13 µg/mL (≈ 11.4 µM) in the test with Staphylococcus aureus [3], 6.25 µg/mL (≈ 22.7 µM) in the test on Candida albicans and 12.5 µg/mL (≈ 45.4 µM) against Cryptococcus neoformans.
As for `CC(C)CC(=O)N[C@H](C(=O)N[C@H](C(=O)N[C@@H](CC(C)C)[C@@H](O)CC(=O)N[C@@H](C)C(=O)N[C@@H](CC(C)C)[C@@H](O)CC(=O)O)C(C)C)C(C)C` [PEPSTATIN], the IC50 in test [1] worked out at 0.006 µg/mL (≈ 0.00875 µM).

The values above are taken from ChEMBL document CHEMBL1150589, “New sesquiterpenoids from the root of Guatteria multivenia” (J Nat Prod, 2002).
